Values after ≈ are worked out from the molar mass of the structure shown.
What was measured:
Bacillus cereus [1] = experiment: Antibacterial activity against Bacillus cereus at 100 ug/disc after 24 hrs by disc diffusion method; type: functional; conditions: read-out: DIZ
Procedure, shortened: (§1)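 Paper disc diffusion on autoclaved Mueller-Hinton agar poured 5 mm deep. Agar was swab-inoculated with 10⁵ CFU/mL suspension (0.5 McFarland). Discs 6.25 mm across were soaked in compound solution in DMSO (3.12–100 µg/mL) and plates incubated 24 h at (37 ± 1) °C. Read-out was inhibition zone (mm). DMSO control disc; ciprofloxacin or ketoconazole reference, 100 µg/disc. Mean of three independent experiments.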

Staphylococcus aureus [2] = experiment: Antibacterial activity against Staphylococcus aureus after 24 hrs by agar streak dilution method; type: functional
Procedure, shortened: (§2)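 MIC by agar streak dilution. Graded amounts of DMSO stock (100 μg/mL) were mixed into molten sterile nutrient agar and poured 4–5 mm deep. Serial concentrations spanned 3.12–100 µg/mL. Plates were inoculated with about 10⁵ CFU/mL of bacterial suspension and incubated at (37 ± 1) °C for 24 h. Each value is the mean of three independent experiments.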

Pseudomonas aeruginosa [3] = experiment: Antibacterial activity against Pseudomonas aeruginosa […] after 24 hrs by agar streak dilution method; type: functional
Candida albicans [4] = experiment: Antifungal activity against Candida albicans after 48 hrs by agar streak dilution method; type: functional
Procedure, shortened: (§3)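 Fungal MIC by agar streak dilution on Sabouraud dextrose agar, poured 4–5 mm deep. Compound from a DMSO stock (100 μg/mL) was incorporated at serial concentrations of 3.12–100 µg/mL. Plates were inoculated with about 10⁵ CFU/mL of suspension and incubated at (37 ± 1) °C for 48 h. Each value is the mean of three independent experiments.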

Bacillus cereus [5] = experiment: Antibacterial activity against Bacillus cereus after 24 hrs by agar streak dilution method; type: functional; procedure, shortened: as §2
Escherichia coli [6] = experiment: Antibacterial activity against Escherichia coli at 100 ug/disc after 24 hrs by disc diffusion method; type: functional; conditions: read-out: DIZ; procedure, shortened: as §1
Salmonella typhi [7] = experiment: Antibacterial activity against Salmonella Typhi after 24 hrs by agar streak dilution method; type: functional, Salmonella enterica subsp. enterica serovar Typhi; conditions: Salmonella enterica
Procedure, shortened: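 Agar streak dilution: DMSO stock (100 µg/mL) graded into molten sterile nutrient agar, poured 4–5 mm deep and solidified. Plates carry serial dilutions spanning 3.12–100 µg/mL. Applied ~10⁵ CFU/mL suspension, then incubated 24 h at (37 ± 1) °C. MIC read as the lowest inhibitory concentration; each value is the mean of three independent experiments.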

Klebsiella pneumoniae [8] = experiment: Antibacterial activity against Klebsiella pneumoniae at 100 ug/disc after 24 hrs by disc diffusion method; type: functional; conditions: read-out: DIZ; procedure, shortened: as §1
Shigella flexneri [9] = experiment: Antibacterial activity against Shigella flexneri after 24 hrs by agar streak dilution method; type: functional; procedure, shortened: as §2
Staphylococcus aureus [10] = experiment: Antibacterial activity against Staphylococcus aureus at 100 ug/disc after 24 hrs by disc diffusion method; type: functional; conditions: read-out: DIZ; procedure, shortened: as §1
Aspergillus fumigatus [11] = experiment: Antifungal activity against Aspergillus fumigatus after 48 hrs by agar streak dilution method; type: functional; procedure, shortened: as §3
Candida albicans [12] = experiment: Antifungal activity against Candida albicans at 100 ug/disc after 24 hrs by disc diffusion method; type: functional; conditions: read-out: DIZ; procedure, shortened: as §1
Aspergillus niger [13] = experiment: Antifungal activity against Aspergillus niger at 100 ug/disc after 24 hrs by disc diffusion method; type: functional; conditions: read-out: DIZ; procedure, shortened: as §1
Pseudomonas aeruginosa [14] = experiment: Antibacterial activity against Pseudomonas aeruginosa at 100 ug/disc after 24 hrs by disc diffusion method; type: functional; conditions: read-out: DIZ; procedure, shortened: as §1
Aspergillus clavatus [15] = experiment: Antifungal activity against Aspergillus clavatus after 48 hrs by agar streak dilution method; type: functional; procedure, shortened: as §3
Klebsiella pneumoniae [16] = experiment: Antibacterial activity against Klebsiella pneumoniae […] after 24 hrs by agar streak dilution method; type: functional
Aspergillus clavatus [17] = experiment: Antifungal activity against Aspergillus clavatus at 100 ug/disc after 24 hrs by disc diffusion method; type: functional; conditions: read-out: DIZ; procedure, shortened: as §1
Shigella flexneri [18] = experiment: Antibacterial activity against Shigella flexneri at 100 ug/disc after 24 hrs by disc diffusion method; type: functional; conditions: read-out: DIZ; procedure, shortened: as §1
Escherichia coli [19] = experiment: Antibacterial activity against Escherichia coli after 24 hrs by agar streak dilution method; type: functional; procedure, shortened: as §2
Aspergillus niger [20] = experiment: Antifungal activity against Aspergillus niger after 48 hrs by agar streak dilution method; type: functional; procedure, shortened: as §3
Salmonella typhi [21] = experiment: Antibacterial activity against Salmonella Typhi at 100 ug/disc after 24 hrs by disc diffusion method; type: functional, Salmonella enterica subsp. enterica serovar Typhi; conditions: Salmonella enterica, read-out: DIZ
Procedure, shortened: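 Paper disc diffusion on Mueller-Hinton agar poured 5 mm deep; 10⁵ CFU/mL suspension (0.5 McFarland) swabbed over surface. 6.25 mm filter paper discs soaked in compound in DMSO, incubated 24 h at (37 ± 1) °C; inhibition zone diameter in mm. DMSO disc as blank; ciprofloxacin 100 µg/disc as reference. Mean of three independent experiments.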

Proteus vulgaris [22] = experiment: Antibacterial activity against Proteus vulgaris after 24 hrs by agar streak dilution method; type: functional; procedure, shortened: as §2
Aspergillus fumigatus [23] = experiment: Antifungal activity against Aspergillus fumigatus at 100 ug/disc after 24 hrs by disc diffusion method; type: functional; conditions: read-out: DIZ; procedure, shortened: as §1
Proteus vulgaris [24] = experiment: Antibacterial activity against Proteus vulgaris at 100 ug/disc after 24 hrs by disc diffusion method; type: functional; conditions: read-out: DIZ; procedure, shortened: as §1

SMILES | zone of inhibition at 100 µg/disc (Bacillus cereus [1]) | MIC (Staphylococcus aureus [2]) | MIC (Pseudomonas aeruginosa [3]) | MIC (Candida albicans [4]) | MIC (Bacillus cereus [5]) | zone of inhibition at 100 µg/disc (Escherichia coli [6]) | MIC (Salmonella typhi [7]) | zone of inhibition at 100 µg/disc (Klebsiella pneumoniae [8]) | MIC (Shigella flexneri [9]) | zone of inhibition at 100 µg/disc (Staphylococcus aureus [10]) | MIC (Aspergillus fumigatus [11]) | zone of inhibition at 100 µg/disc (Candida albicans [12]) | zone of inhibition at 100 µg/disc (Aspergillus niger [13]) | zone of inhibition at 100 µg/disc (Pseudomonas aeruginosa [14]) | MIC (Aspergillus clavatus [15]) | MIC (Klebsiella pneumoniae [16]) | zone of inhibition at 100 µg/disc (Aspergillus clavatus [17]) | zone of inhibition at 100 µg/disc (Shigella flexneri [18]) | MIC (Aspergillus niger [20]) | zone of inhibition at 100 µg/disc (Salmonella typhi [21]) | also measured
CCN1CCN(CC2SC(c3ccccc3[N+](=O)[O-])N(c3ccc(Nc4nc(Oc5cc(=O)n(C)c6ccccc56)nc(N(C)C)n4)cc3)C2=O)CC1 (stereo not given) | 17 mm | 100 µg/mL (≈ 136 µM) | 100 µg/mL (≈ 136 µM) | 100 µg/mL (≈ 136 µM) | 50 µg/mL (≈ 67.9 µM) | 14 mm | 100 µg/mL (≈ 136 µM) | 15 mm | 100 µg/mL (≈ 136 µM) | 13 mm | 100 µg/mL (≈ 136 µM) | 19 mm | < 10 mm | 16 mm | 100 µg/mL (≈ 136 µM) | 100 µg/mL (≈ 136 µM) | 15 mm | 14 mm | 100 µg/mL (≈ 136 µM) | 15 mm | MIC (Escherichia coli [19]): 100 µg/mL (≈ 136 µM); MIC (Proteus vulgaris [22]): 100 µg/mL (≈ 136 µM); zone of inhibition at 100 µg/disc (Aspergillus fumigatus [23]): 13 mm; zone of inhibition at 100 µg/disc (Proteus vulgaris [24]): 17 mm
CCN1CCN(CC2SC(c3ccc(OC)cc3)N(c3ccc(Nc4nc(Oc5cc(=O)n(C)c6ccccc56)nc(N(C)C)n4)cc3)C2=O)CC1 (stereo not given) | 27 mm | 6.25 µg/mL (≈ 8.66 µM) | 12.5 µg/mL (≈ 17.3 µM) | 12.5 µg/mL (≈ 17.3 µM) | 6.25 µg/mL (≈ 8.66 µM) | 27 mm | 6.25 µg/mL (≈ 8.66 µM) | 25 mm | 6.25 µg/mL (≈ 8.66 µM) | 28 mm | 12.5 µg/mL (≈ 17.3 µM) | 26 mm | 25 mm | 25 mm | 12.5 µg/mL (≈ 17.3 µM) | 25 µg/mL (≈ 34.6 µM) | 24 mm | 26 mm | 12.5 µg/mL (≈ 17.3 µM) | 26 mm | MIC (Escherichia coli [19]): 6.25 µg/mL (≈ 8.66 µM); MIC (Proteus vulgaris [22]): 50 µg/mL (≈ 69.3 µM); zone of inhibition at 100 µg/disc (Aspergillus fumigatus [23]): 27 mm; zone of inhibition at 100 µg/disc (Proteus vulgaris [24]): 21 mm
CCN1CCN(CC2SC(c3ccc(Br)cc3)N(c3ccc(Nc4nc(Oc5cc(=O)n(C)c6ccccc56)nc(N(C)C)n4)cc3)C2=O)CC1 (stereo not given) | 18 mm | 100 µg/mL (≈ 130 µM) | 100 µg/mL (≈ 130 µM) | 100 µg/mL (≈ 130 µM) | 100 µg/mL (≈ 130 µM) | 19 mm | 100 µg/mL (≈ 130 µM) | 19 mm | 100 µg/mL (≈ 130 µM) | 15 mm | 100 µg/mL (≈ 130 µM) | 12 mm | 14 mm | 16 mm | 100 µg/mL (≈ 130 µM) | 100 µg/mL (≈ 130 µM) | 16 mm | 15 mm | 100 µg/mL (≈ 130 µM) | 17 mm | MIC (Escherichia coli [19]): 100 µg/mL (≈ 130 µM); MIC (Proteus vulgaris [22]): 100 µg/mL (≈ 130 µM); zone of inhibition at 100 µg/disc (Aspergillus fumigatus [23]): 14 mm; zone of inhibition at 100 µg/disc (Proteus vulgaris [24]): 17 mm
O=C(O)c1cn(C2CC2)c2cc(N3CCNCC3)c(F)cc2c1=O [CIPROFLOXACIN] | 31 mm | 1 µg/mL (≈ 3.02 µM) | 1 µg/mL (≈ 3.02 µM) | – | 1 µg/mL (≈ 3.02 µM) | 32 mm | 1 µg/mL (≈ 3.02 µM) | 33 mm | ≤ 3 µg/mL | 30 mm | – | – | – | 33 mm | – | 1 µg/mL (≈ 3.02 µM) | – | 32 mm | – | 30 mm | MIC (Proteus vulgaris [22]): 1 µg/mL (≈ 3.02 µM); zone of inhibition at 100 µg/disc (Proteus vulgaris [24]): 31 mm
CC(=O)N1CCN(c2ccc(OCC3COC(Cn4ccnc4)(c4ccc(Cl)cc4Cl)O3)cc2)CC1 (stereo not given) [KETOCONAZOLE] | – | – | – | 1 µg/mL (≈ 1.88 µM) | – | – | – | – | – | – | 1 µg/mL (≈ 1.88 µM) | 33 mm | 30 mm | – | 1 µg/mL (≈ 1.88 µM) | – | 31 mm | – | ≤ 3 µg/mL | – | zone of inhibition at 100 µg/disc (Aspergillus fumigatus [23]): 29 mm

Reference: ChEMBL document CHEMBL1933017, “Synthesis and biological evaluation of some thiazolidinones as antimicrobial agents” (2012)
